Most compounds without a hit are left out; they make up all but 2.9% or so of the library.
SENP8 block-1 = SENP8 (human) protease inhibition; Q96LD8; recombinant SENP8, Nedd8 substrate fluorescence; inhibition, % at 20 µM; actives 0.64% (n = 360,000); AID 602440; in the data active = inhibition mostly above about 40%, no sharp cut-off; inactive = mostly below about 27%
SENP1 FRET inh = blocks the human SENP1 SUMO protease catalytic domain; recombinant SENP1 catalytic domain, CyPet-SUMO1-YPet FRET cleavage; inhibition, % at 10 µM; actives 0.21% (n = 360,000); AID 624204;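 active = inhibition at least 30% at 10 µM, raw YFP signal under a set limit, fluorescence ratio 0.5 to 1.5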;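 also: 0% = enzyme with DMSO and 100% = no enzyme wells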
Target sequence (Q9P0U3 419-644 limits assumed): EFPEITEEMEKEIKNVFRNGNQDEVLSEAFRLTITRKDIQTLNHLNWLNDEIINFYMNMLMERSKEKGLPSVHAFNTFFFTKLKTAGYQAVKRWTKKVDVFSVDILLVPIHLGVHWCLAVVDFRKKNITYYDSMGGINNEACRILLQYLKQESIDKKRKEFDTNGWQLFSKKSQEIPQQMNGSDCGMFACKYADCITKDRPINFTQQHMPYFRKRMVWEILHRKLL
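Assay system – human recombinant His6-tagged SENP1 catalytic domain enzyme · Input – SENP1 enzyme, 20 pM final · Buffer or medium – Tris pH 8 buffer plus EDTA, NaCl, BME, BSA, NP40, catalase · Schedule – 50 min reaction at room temperature · Technique – FRET read of cyan and yellow fluorescence · Control set – no-enzyme wells low, DMSO-plus-enzyme wells high control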
HSP90 inh = blocks HSP90-mediated luciferase refolding in reticulocyte lysate; Rabbit reticulocyte lysate, luciferase refolding luminescence, 3 h; inhibition, % at 5.6 µM; actives 0.91% (n = 290,000); AID 1789;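 active = inhibition above the screen-wide mean plus 3 SD, computed separately per campaign, cut at about 16% in these data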;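 also: 0% = DMSO wells and 100% = 60 µM geldanamycin wells; inhibitors lower the luminescence because luciferase stays unfolded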
SENP8 block-2 = SENP8 protease inhibition. inhibition, % at 10 µM. Q96LD8. purified SENP8, Z-RLRGG-aminoluciferin cleavage, luminescence. actives 1.2% (n = 330,000); in the data active = inhibition above about 50%
SENP6 block = SENP6 protease inhibition | Q9GZR1 | Recombinant SENP6 catalytic domain, aminoluciferin luminescence | inhibition, % at 10 µM | actives 1.8% (n = 330,000);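 active = inhibition above about 50% at the single tested dose, limit read from the data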;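 also: plate controls were DMSO wells with enzyme for no effect and DMSO wells lacking enzyme for full effect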
SENP7 inh = inhibitors of human SENP7 protease | Q9BQF6 | inhibition, % at 5 µM | actives 1.5% (n = 330,000) | recombinant SENP7, Z-RLRGG-aminoluciferin luminescence, 40 min;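 active = inhibition above about 50% at the single test dose, limit read from the data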;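 also: plate controls were DMSO with enzyme for no effect and no enzyme buffer wells for full effect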
Target sequence (Q9BQF6 706-1050 limits assumed): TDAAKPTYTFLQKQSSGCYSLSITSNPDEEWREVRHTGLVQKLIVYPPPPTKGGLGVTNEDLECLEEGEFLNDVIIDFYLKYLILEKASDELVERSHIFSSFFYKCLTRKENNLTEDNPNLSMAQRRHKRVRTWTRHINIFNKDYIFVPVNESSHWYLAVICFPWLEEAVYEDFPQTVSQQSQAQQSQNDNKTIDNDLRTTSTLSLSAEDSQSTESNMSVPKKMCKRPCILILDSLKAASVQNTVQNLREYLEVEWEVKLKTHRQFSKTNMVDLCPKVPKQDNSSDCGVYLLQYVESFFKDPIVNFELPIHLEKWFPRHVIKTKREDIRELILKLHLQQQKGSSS
* = called active by the depositor; i = inactive; . = not tested or not shown.

SMILES | SENP8 block-1 | SENP1 FRET inh | HSP90 inh | SENP8 block-2 | SENP6 block | SENP7 inh
NS(=O)(=O)c1ccc(CCn2c(=S)[nH]c3ccc(F)cc3c2=O)cc1 | -2 | -2 | 2 | 4 | 0 | 0
COc1cccc(CNc2ncc(Br)cc2Br)c1O | 40* | -3 | -6 | -6 | -14 | -8
Cc1onc(C(=O)Nc2ccc(OC(F)(F)F)cc2)c1[N+](=O)[O-] | 4 | 5 | 0 | 1 | -6 | 6
O=S(c1ccc2ccccc2c1)c1cnns1 (stereo not given) | 44* | 0 | 5 | 1 | -4 | 3
O=C(c1ccc(NS(=O)(=O)c2cccc(F)c2)cc1)N1CCCC1 | 1 | 1 | -2 | 10 | -7 | -2
CC#CCN1c2ccccc2[C@]23C[C@@H](C(=O)OC)N=C2NC(C(=O)OC)=C(C(=O)OC)[C@H]13 | 15 | -1 | . | 4 | 0 | 5
CCC(N=c1cc(-c2ccc(OC)cc2)oc2ccc(C)cc12)C(=O)O (stereo not given) | -414 | -26 | 3 | 17 | 52* | 14
CCOC1CCCc2oc(-c3ccc(OC)cc3)c(C(=O)NCCCCO)c21 (stereo not given) | -402 | 1 | . | . | . | .
O=C(Nc1ccc2c(c1)CCCN2C(=O)c1ccccc1)c1ccccc1Br | 17 | 1 | 0 | 25 | 38 | 20
N#C/C(=N\Nc1ccc(Cl)cc1)C(N)=S | 46* | 1 | 2 | 16 | 33 | -32
Cc1cc[n+](-c2[nH]c(=O)sc2/C=N/NC([S-])=Nc2ccccc2)cc1C | 24 | 27 | 4 | -5 | -10 | 1
Brc1ccc2c(c1)C(c1ccc(N3CCOCC3)cc1)=NNC(c1cccs1)=N2 | -72 | 49 | -1 | -4 | 4 | 1
O=C(OCc1ccccc1)c1ccccc1O | . | . | . | 22 | 15 | 40
COc1ccc(-c2nn(-c3ccccc3)cc2/C=N/Nc2ccc(Cl)c(C(=O)O)c2)cc1OC | -359 | -1 | 17* | -5 | -8 | -10
CCCC[n+]1ccn(C2=C([O-])c3ccccc3C(=O)/C2=N\S(=O)(=O)c2ccccc2)c1 | 78* | 2 | 1 | 29 | 39 | 28
O=C1CSC(=S)N1/N=C/c1ccc(O)c(O)c1O | 53* | 12 | -2 | 8 | -2 | 8
O=C(Nc1ccccc1F)N1CCc2ccccc2C1 | 7 | 3 | -2 | -8 | 12 | 5
O=C(CCc1ccccc1)Nc1ccc2ccccc2n1 | -4 | 2 | -3 | 0 | -36 | 14
Nc1ccc(O)c2c1C(=O)c1ccccc1C2=O | 65* | -14 | 2 | 5 | 4 | 3
Nc1[nH]n2c(=O)cc(-c3ccccc3)nc2c1N=Nc1ccccc1 | 57* | 1 | -1 | 1 | 9 | 13
COCCNC(=O)c1noc2c1CCc1cc(OC)ccc1-2 | 9 | 1 | 3 | -3 | 17 | 11
O=[N+]([O-])c1cccc(-c2ccc(C(=S)N3CCN(c4ccccc4)CC3)o2)c1 | 32* | -8 | 0 | -4 | -5 | -5
O=C1C=C(O)c2c(O)cc(O)c(O)c2C1=O | 47* | -45 | . | 5 | 4 | 4
CC(=O)Nc1cc(OC(C)=O)c2nonc2c1OC(C)=O | 33 | 2 | 85* | 70* | 82* | 92*
O=C(O)C1CCN(C(=O)CSc2nnc3ccccn23)CC1 | -11 | 1 | . | 2 | 6 | 3
SMILES | SENP8 block-1 | SENP1 FRET inh | HSP90 inh | SENP8 block-2 | SENP6 block | SENP7 inh
O=C(CCCC(=O)N/N=C\c1ccccn1)N/N=C\c1ccccn1 | 5 | 1 | 0 | -1 | -2 | 4
Cc1ccc2nc3sc(C(=O)N4CCOCC4)c(N)c3cc2c1 | -64 | -3 | 2 | -1 | -5 | 3
CC1(C)CC(NS(=O)(=O)c2ccc(S(N)(=O)=O)cc2)CC(C)(C)N1 | 12 | 4 | 1 | 10 | -13 | 3
CC(=O)c1cc2c(cc1NC(=O)CN1CCCCC1C)OCO2 (stereo not given) | -16 | 1 | -3 | 1 | 1 | 0
Cc1ccc(N/C=C/C(=O)c2ccc(C)cc2)cc1 | -296 | -68 | 4 | -21 | -13 | 19
COc1cc(C2C3=C(COC3=O)Oc3cc4c(cc32)OCO4)ccc1O (stereo not given) | 7 | 0 | . | . | . | .
CCCn1c(SCC(=O)Nc2cccc(C(=O)OC)c2)nnc1-c1cccnc1 | 30 | 2 | -1 | -1 | 3 | 0
O=c1c(-c2ccccc2)c1-c1ccccc1 | . | . | 20* | -13 | -16 | -13
O=c1c2ccccc2sc2ccc(Cl)cc12 | -139 | -191 | -4 | 19 | 39 | 58*
O=C(c1ccc(Br)c(S(=O)(=O)N2CCCCC2)c1)N1CCCCC1 | 7 | 3 | -1 | -5 | 3 | -7
Nc1nn2cc(-c3ccc(Br)cc3)nc2c2ccccc12 | i | 0 | 2 | 75* | 87* | 79*
O=C(NC(=S)N(Cc1ccccc1)c1ccccn1)C1CC1 | -8 | -2 | 2 | 3 | -4 | -1
CCCC(=O)Nc1nc(-c2ccccc2)ns1 | 13 | -1 | 1 | 0 | -6 | -2
O=C(/C=C/c1ccc2c(c1)OCO2)Nc1nc(-c2ccc(F)cc2F)cs1 | . | . | 9 | -2 | 5 | 9
COc1ccc(NC(=O)C2CCCO2)cc1 (stereo not given) | 18 | 0 | 4 | 2 | -5 | 6
C[C@]12CC[C@@H]3c4cc(O)c(O)cc4CC[C@H]3[C@@H]1CC[C@@H]2O | 41* | 1 | -3 | -4 | 1 | 11
CCC(CC)C(=O)N1CCN(Cc2nc3ccccc3c(=O)[nH]2)CC1 | -13 | -26 | -4 | 4 | 6 | -4
COC1=CC(=O)C(OC)=C(OC)C1=O | 41* | -24 | . | . | . | .
O=C1c2cccc3cc([N+](=O)[O-])cc(c23)C(=O)N1CCN1CCCC1 | 30 | 70* | 2 | 4 | 11 | 10
O=c1c(N=Nc2ccc(O)cc2)c(-c2ccccc2)[nH]n1-c1ccc([N+](=O)[O-])cc1 | 56* | 25 | 6 | 6 | 3 | 4
N/C(=N\OC(=O)c1ccc(OCC(F)(F)F)nc1)c1ccc(Cl)cc1 | 2 | 2 | 2 | -32 | -17 | 27
Oc1ccc(/C=N/N(Cc2ccccc2)c2ccccc2)c(O)c1O | 56* | 1 | 9 | . | . | .
CC(=O)OC(C)C1C2=C(C(=O)CC1(C)O)C(=O)c1c(ccc(-c3ccc4c(c3O)C(=O)C3=C(C4=O)C(C(C)OC(C)=O)C(C)(O)CC3=O)c1O)C2=O (stereo not given) | 49* | 26 | . | . | . | .
CCOc1cc(C2CC(=O)N3CN(C4CCCCC4)CSC3=C2C#N)ccc1O (stereo not given) | 66* | -42 | 1 | -1 | 14 | 25
